The list is not random: actives were taken first. Their share in the collection is about 11%.
S1P3 ag: agonists of human S1P3 receptor. Q99500. S1P3 NFAT-BLA reporter cells, agonism, FRET ratio; relative to 1 µM S1P, basal subtracted. activation, % at 4.5 µM. actives 0.1% (n = 60,000);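 active means activation above the screen-wide mean plus 3 SD, cut at about 4.5% in these data, passing the limit was not always enough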
Target sequence (Q99500 whole entry, looked up): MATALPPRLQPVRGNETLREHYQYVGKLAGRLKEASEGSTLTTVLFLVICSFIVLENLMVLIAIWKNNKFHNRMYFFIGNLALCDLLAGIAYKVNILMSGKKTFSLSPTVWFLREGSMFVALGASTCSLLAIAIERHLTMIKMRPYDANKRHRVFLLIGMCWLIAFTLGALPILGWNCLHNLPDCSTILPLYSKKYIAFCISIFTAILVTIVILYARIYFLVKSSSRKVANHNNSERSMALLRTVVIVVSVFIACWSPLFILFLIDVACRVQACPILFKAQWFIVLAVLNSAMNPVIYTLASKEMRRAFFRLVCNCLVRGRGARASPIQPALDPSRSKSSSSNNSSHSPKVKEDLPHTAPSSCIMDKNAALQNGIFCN
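Benchmarks: high control 1 µM S1P / System: stable CHO line with human S1P3, Gα16, NFAT-BLA reporter / Dosing: single compound concentration, 4.5 µM final / Timing: 4 h compound at 37 °C, 2 h substrate at RT / Measured by: FRET β-lactamase substrate fluorescence, excitation 405 nm, 460/535 nm emission ratio, background-subtracted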
M1 agonist: agonists of M1 muscarinic receptor. B-score at 10 µM. CHO-M1 cells, Fluo-4 calcium fluorescence, agonist mode; hits give high values. actives 3% (n = 64,000);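 active means fluorescence rise, raw or as B-score row- and column-corrected plate score, outside the 99.7% band of its plate's samples, either direction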
D1 allo mod: D1 dopamine receptor (human) allosteric modulation. actives 5.9% (n = 58,000). B-score at 10 µM. HEK293 D1, CRE-luciferase, dopamine EC30 potentiation; actives deviate in either direction. P21728;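 active means luminescence count or its row- and column-corrected plate score outside the 99.7% band of the plate's sample wells, on either side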
S1P1 ag pot: S1P1 (human) agonism or agonism potentiation. activation, % at 9.5 µM. S1P1 CRE-bla cells, forskolin, beta-lactamase FRET, potentiator mode; S1P1 agonist co-added at EC20, 2 nM; 100% = saturating reference agonist, 0% = basal. P21453. actives 0.57% (n = 56,000);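 active means activation above a cutoff set at the mean activation of all tested compounds plus 3 SD, cut at about 54% in these data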;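 further: forskolin at 4 µM as EC80 and the EC20 agonist is SEW2871; 100% = SEW2871 at its EC100 plus forskolin at EC80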
M1 antag: M1 muscarinic receptor (rat) antagonism | P08482 | CHO-M1 cells, Fluo-4 calcium, ACh EC80 antagonist mode; hits give low values | B-score at 10 µM | actives 3.4% (n = 64,000) | AID 628;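 active means calcium fluorescence response, raw or row-and-column corrected B-score, differing from the plate sample mean either way at a set confidence level, mostly lower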
M1 ag confirm: confirmation of rat M1 muscarinic receptor agonists; CHO-M1 cells, Fluo-4 calcium fluorescence, agonist mode; actives lie on both sides; actives 19% (n = 1,700); shares compounds with M1 agonist; fluorescence change (max-min) at 10 µM;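 active means fluorescence change differs from the solvent-only DMSO control mean at a set confidence level in both duplicate runs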;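 further: an EC20 dose of acetylcholine follows compound addition during the same imaging run; raw fluorescence intensity difference in instrument units with no normalization to controls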
M4 ag counter: rat M4 muscarinic agonism, M1 counter-screen | shares compounds with M1 agonist | CHO M4/Gqi5 cells, Fluo-4 calcium fluorescence, agonist mode; actives lie on both sides | fluorescence change (max-min) at 10 µM | actives 9% (n = 1,700) | AID 1741;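 active means fluorescence change differing from the plate's solvent-only control wells at 99.7% confidence in both duplicates, whether higher or lower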
Active calls of the source: *.

What do the screens show for `COc1ccc(-n2nc(C(=O)N3CCC(C#N)CC3)c3c4ccccc4n(C)c3c2=O)cc1`?
S1P3 ag: -0.2; M1 agonist: -0.583; D1 allo mod: 1.32; S1P1 ag pot: -24.1; M1 antag: -0.298

What do the screens show for `Cc1ccc2c(c1)c1cccc3c1n2CCN3CCC(N)=O`?
S1P3 ag: 0.2; M1 agonist: 0.414; D1 allo mod: 0.431; M1 antag: -0.618

How did c1cnc(N2CCN(Cc3c[nH]c4ccccc34)CC2)nc1 do in these assays?
S1P3 ag: -0.8; M1 agonist: -0.033; D1 allo mod: -2.37; S1P1 ag pot: 7.9; M1 antag: -1.83

How did CC(=O)N(Cc1ccccc1)c1ncc2c(n1)c(=O)c(C#N)c1ccccn12 do in these assays?
S1P3 ag: -0.1; M1 agonist: 4*; D1 allo mod: 0.395; S1P1 ag pot: 9.0; M1 antag: -0.0292; M1 ag confirm: 64*; M4 ag counter: 38.1

What do the screens show for `Cn1c(=O)c2c(nc(NCc3ccccc3)n2CCCc2ccccc2)n(C)c1=O`?
S1P3 ag: -1.4; M1 agonist: 14.5*; D1 allo mod: -3.06*; S1P1 ag pot: -20.9; M1 antag: 2.48*; M1 ag confirm: inconclusive; M4 ag counter: -70.5

What do the screens show for `Cc1ccccc1CN(c1ccc(C(=O)N2CCCC2)cc1)S(C)(=O)=O`?
S1P3 ag: -1.0; M1 agonist: 3.24*; D1 allo mod: -0.142; S1P1 ag pot: -14.6; M1 antag: 0.366; M1 ag confirm: 16.1; M4 ag counter: -2.01

What do the screens show for `O=c1[nH]c2ccsc2c(=O)n1-c1ccc(F)cc1`?
M1 agonist: -0.629; D1 allo mod: 0.199; M1 antag: 0.187

Results for COc1cc(C)nc(NS(=O)(=O)c2ccc(C)cc2)n1 ?
S1P3 ag: -0.9; M1 agonist: 0.922; D1 allo mod: 0.408; S1P1 ag pot: 9.6; M1 antag: -0.0602

How did O=C(O)Cn1nnnc1SCC(=O)Nc1ccc(OC(F)(F)F)cc1 do in these assays?
S1P3 ag: -1.0; M1 agonist: -0.6; S1P1 ag pot: 4.0; M1 antag: 0.255

What do the screens show for `CCN(CC)c1nc2ccccc2nc1C(C#N)C(=O)NCCCOC` (centres undefined)?
S1P3 ag: 1.1; M1 agonist: 5.01*; D1 allo mod: 2.34; S1P1 ag pot: -81.3; M1 antag: -0.598; M1 ag confirm: -3.99; M4 ag counter: -29.5

What do the screens show for `O=C(NCc1ccco1)c1cccn2c(=O)c3sccc3nc12`?
M1 agonist: 2.9*; D1 allo mod: 4.98*; M1 antag: -3.22*; M1 ag confirm: -17.9; M4 ag counter: -59.5

Results for COc1nc(C)nc2c1sc(=S)n2C ?
S1P3 ag: -0.7; M1 agonist: 0.0857; S1P1 ag pot: -23.9; M1 antag: -0.693

Results for Cc1cccc(-n2nnnc2SCc2csc(-c3ccccc3)n2)c1 ?
S1P3 ag: 0.3; M1 agonist: -0.0433; D1 allo mod: 2.08; S1P1 ag pot: -5.8; M1 antag: 0.311

Results for CC(=O)[C@H]1[C@@H]2C(=O)N(c3cccc(Cl)c3)C(=O)[C@@H]2[C@H]2c3ccccc3C=CN21 ?
S1P3 ag: -3.9; M1 agonist: 6.45*; S1P1 ag pot: 15.9; M1 antag: -0.597; M1 ag confirm: 97.8*; M4 ag counter: inconclusive

How did O=C(O)c1ccccc1C1=Nc2ccc(O)cc2Oc2cc(O)ccc21 do in these assays?
S1P3 ag: -1.2; M1 agonist: 31.6*; D1 allo mod: -0.748; S1P1 ag pot: -16.5; M1 antag: 0.376; M1 ag confirm: 418*; M4 ag counter: 403*

Results for O=C(CCn1cccc1)NCc1ccc(Cl)cc1 ?
S1P3 ag: 0.1; M1 agonist: 0.64; D1 allo mod: -0.471; S1P1 ag pot: 0.0; M1 antag: 0.0734

Bioassay records deposited in PubChem BioAssay by several laboratories.
